Data published in ChEMBL document CHEMBL4699492, “Discovery of Novel Pyrazolo[3,4-b] Pyridine Derivatives with Dual Activities of Vascular Remodeling Inhibition and Vasodilation for the Treatment of Pulmonary Arterial Hypertension” (J Med Chem, 2020).
Converted amounts (≈) assume the structure as drawn.

Experiments:
[1] = system: Rattus norvegicus; assay: Inhibition of vascular remodeling activity in Sprague-Dawley rat model of hypoxia-induced pulmonary artery hypertension assessed as weight ratio of right ventricle/left ventricle plus septum at 10 mg/kg, po administered daily for 2 weeks (reference value: 0.63); format: functional
[2] = Solubility of compound in water at pH 7.3; format: physicochemical; conditions: buffer
[3] = system: Pulmonary Artery Smooth Muscle Cells; assay: Stimulation of sGC in HPASMC assessed as increase in intracellular cGMP level at 100 uM measured after 1 hr in presence of PDE5 inhibitor IBMX by cGMP-d2/europium cryptate reagent based HTRF assay relative to control; format: tissue-based; conditions: Homo sapiens, filed as activator
How it was run: (§1)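 HPASMCs were suspended at 100,000 cells/mL in PBS with 0.2% BSA, with or without 10 µM ODQ. Compounds were added as a 6-point, 10-fold dilution series; the top 2× stock was 200 µM. Incubation was 1 h at room temperature, in triplicate. cGMP-d2 in lysis buffer and europium cryptate were then added for 1 h before HTRF reading. Three independent experiments.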

[4] = Half life in Sprague-Dawley rat liver microsomes at 1.5 uM preincubated for 5 mins followed by NADPH addition and measured up to 45 mins by LC-MS/MS analysis; format: ADME, Microsome; conditions: time <=50 min
How it was run: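 Liver microsomes (0.75 mg/mL), human or SD rat, in 0.1 M potassium phosphate pH 7.4 with 3.0 mM MgCl2 and 1.5 µM compound, run in duplicate. After 5 min preincubation at 37 °C, reaction started with 3 mM NADPH. Quenched at 0, 5, 15, 30 and 45 min with ice-cold acetonitrile containing internal standard. Ketanserin served as positive control and a no-NADPH buffer incubation as negative control. LC-MS/MS read-out.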

[5] = target: AMP-activated protein kinase, AMPK (Homo sapiens) (UniProt P54646+O43741+P54619+Q9UGJ0+Q9Y478+Q13131+Q9UGI9); assay: Inhibition of AMPK in TGFbeta-induced HPASMC assessed as reduction in cell migration measured after 24 hrs by wound healing assay; format: tissue-based; conditions: Pulmonary Artery Smooth Muscle Cells, dose microM 5-10, time 24.0 hrs
How it was run: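 Wound-healing assay. 5 × 10^4 cells were seeded per well and grown 24 h to near confluence. The monolayer was scratched with a pipette tip and washed with PBS. Cells were then kept in 1% FBS medium with TGF-β (10 ng/mL) or under hypoxia (1% O2, 5% CO2, 94% N2), alone or with compound. Migration ran 24 h at 37 °C, imaged at 0 and 24 h. Mean ± SD from three independent experiments.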

[6] = Effect on total AMPK level in lungs of Sprague-Dawley rat model of hypoxia-induced pulmonary artery hypertension at 10 mg/kg, po administered daily for 2 weeks by Western blot analysis; format: ADME, organism-based; conditions: in vivo, 336 h
How it was run: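 Hypoxic PAH model in male SD rats (160-200 g) kept at 10% O2 for 4 weeks. Oral dosing at 10 mg/kg daily for 14 days, suspended in 0.5% CMC-Na; control and hypoxia groups received vehicle only. Lungs homogenized in RIPA with protease and phosphatase inhibitors. 30 µg protein run on 10% SDS-PAGE, then PVDF blotting, with β-actin as loading reference. Three independent runs.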

[7] = system: Pulmonary Artery Smooth Muscle Cells; assay: Stimulation of sGC in HPASMC assessed as increase in intracellular cGMP level at 100 uM measured after 1 hr in absence of PDE5 inhibitor IBMX by cGMP-d2/europium cryptate reagent based HTRF assay relative to control; format: tissue-based; conditions: Homo sapiens; how it was run: as §1

- solubility [2]: 0.034 µg/mL (≈ 0.0777 µM)
- half-life at 1.5 µM [4]: 10 min
- inhibition [5]: Dose-dependent effect
SMILES: Cc1ccccc1COc1nc2c(cc1-c1nc(N)cc(N)n1)c(C)nn2-c1ccccc1
- Ratio [1]: 0.38
- Activity [3]: 40%
- Activity [6]: Non-Toxic
- Activity [7]: 5%
